# The source made the active and inactive calls. No cut-off for these calls is given here.
# What was measured:
# [1] = target: T1, Cathepsin G (Homo sapiens) (UniProt P08311); test: The second order inactivation rate constant was expressed as inhibition of cathepsin G(Cat G).Inhibitor concentrations were 35-710 uM; No inhibition
# T1 sequence (whole entry): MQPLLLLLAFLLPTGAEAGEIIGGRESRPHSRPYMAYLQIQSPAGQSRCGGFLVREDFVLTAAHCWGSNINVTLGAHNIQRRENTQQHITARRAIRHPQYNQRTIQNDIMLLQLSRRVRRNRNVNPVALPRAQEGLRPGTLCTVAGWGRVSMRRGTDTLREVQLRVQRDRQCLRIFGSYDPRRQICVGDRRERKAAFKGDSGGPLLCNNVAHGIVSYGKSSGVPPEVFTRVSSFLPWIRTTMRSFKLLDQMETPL
# In short: (§1)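 Kitz–Wilson incubation method. Enzyme was preincubated with inhibitor (added in DMSO) in 0.1 M HEPES, 0.5 M NaCl, pH 7.5, at 25 °C. Aliquots were taken over time and diluted into pNA substrate: HLE MeO-Suc-Ala-Ala-Pro-Val-pNA (0.2–0.5 mM), PPE Suc-Ala-Ala-Ala-pNA, ChT and Cat G Suc-Val-Pro-Phe-pNA (0.4–0.5 mM). Release was read at 410 nm. kobs/[I] from ln(v0/vt) vs time. Mean of two determinations. Fast rates measured with equimolar inhibitor and enzyme.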
# [2] = target: T2, Neutrophil elastase (Homo sapiens) (UniProt P08246); test: The second order inactivation rate constant expressed as inhibition of human leukocyte elastase (HLE). Inhibitor concentrations were 0.07-710 uM; in short: as §1
# T2 sequence (whole entry): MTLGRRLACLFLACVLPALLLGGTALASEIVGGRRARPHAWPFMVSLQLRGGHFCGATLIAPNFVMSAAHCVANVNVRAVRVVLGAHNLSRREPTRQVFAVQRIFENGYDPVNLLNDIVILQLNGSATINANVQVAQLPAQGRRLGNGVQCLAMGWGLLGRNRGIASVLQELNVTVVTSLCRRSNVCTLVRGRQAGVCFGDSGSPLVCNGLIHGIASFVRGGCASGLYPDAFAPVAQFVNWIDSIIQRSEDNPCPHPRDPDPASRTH
# [3] = target: T3, Chymotrypsin-like elastase family member 2A (Sus scrofa) (UniProt P08419); test: The second order inactivation rate constant expressed as inhibition of porcine pancreatic elastase (PPE).Inhibitor concentrations were 0.04-2.0 mM
# T3 sequence (whole entry): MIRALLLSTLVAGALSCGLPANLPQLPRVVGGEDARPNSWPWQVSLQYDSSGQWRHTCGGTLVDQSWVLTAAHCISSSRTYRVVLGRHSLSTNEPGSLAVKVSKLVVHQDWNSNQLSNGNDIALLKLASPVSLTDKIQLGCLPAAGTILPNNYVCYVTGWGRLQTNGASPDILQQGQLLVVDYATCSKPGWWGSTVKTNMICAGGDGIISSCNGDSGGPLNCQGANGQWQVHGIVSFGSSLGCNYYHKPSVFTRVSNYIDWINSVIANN
# [4] = target: Chymotrypsinogen A (Bos taurus) (UniProt P00766); test: The second order inactivation rate constant was expressed as inhibition of chymotrypsin (ChT).Inhibitor concentrations were 1.7-58 uM;No inhibition; in short: as §1
# [5] = target: T3, Chymotrypsin-like elastase family member 2A (Sus scrofa); test: The second order inactivation rate constant was expressed as inhibition of porcine pancreatic elastase (PPE).Inhibitor concentrations were 0.04-2.0 uM;No inhibition; settings: in the assay text read “0.04-2.0 mM” for “0.04-2.0 uM”; in short: as §1
# [6] = target: Chymotrypsinogen A (Bos taurus) (UniProt P00766); test: The second order inactivation rate constant was expressed as inhibition of chymotrypsin (ChT). Inhibitor concentrations were 3.4-70 uM; in short: as §1
# [7] = target: T2, Neutrophil elastase (Homo sapiens); test: Inhibition of human leukocyte elastase(HLE) at 0.7-1.7 uM; in short: as §1
# [8] = target: T3, Chymotrypsin-like elastase family member 2A (Sus scrofa); test: The second order inactivation rate constant was expressed as inhibition of porcine pancreatic elastase (PPE). Inhibitor concentrations were 34-56 uM; in short: as §1
# [9] = target: Chymotrypsinogen A (Bos taurus) (UniProt P00766); test: The second order inactivation rate constant was expressed as inhibition of chymotrypsin (ChT).Inhibitor concentrations were 360-570 uM; in short: as §1
# [10] = target: T2, Neutrophil elastase (Homo sapiens); test: The second order inactivation rate constant was expressed as inhibition of human leukocyte elastase (HLE). Inhibitor concentrations were 0.4-4 uM; in short: as §1
# [11] = target: T3, Chymotrypsin-like elastase family member 2A (Sus scrofa); test: The second order inactivation rate constant was expressed as inhibition of porcine pancreatic elastase (PPE).Inhibitor concentrations were 2-600 uM; in short: as §1
# [12] = target: T3, Chymotrypsin-like elastase family member 2A (Sus scrofa); test: Percent activity regained after 17h of incubation with hydroxylamine (Non-preincubated Pancreatic elastase).
# In short: (§2)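 Without preincubation, hydroxylamine was added immediately after inhibition at [I]/PPE 200:1, and activity was read after 17 h. With preincubation, the 1:1 [I]/PPE complex stood 20 h at room temperature in buffer before hydroxylamine was added. Activity read at 1–17 h.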
# [13] = target: T3, Chymotrypsin-like elastase family member 2A (Sus scrofa); test: Percent activity regained after 20h of pre-incubation before addition of hydroxylamine (Preincubated Pancreatic elastase).; in short: as §2
# [14] = Half-life for hydrolysis of compound was determined from kinetic constant.; format: ADME
# In short: (§3)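 Spontaneous hydrolysis in 0.1 M HEPES, 0.5 M NaCl, pH 7.5, 10% v/v DMSO final, 25 °C. Inhibitor added from 2.9–5.0 mM DMSO stock. Ring opening followed as absorbance decrease at 385 nm (ε385 = 3300 M⁻¹ cm⁻¹). Half-life from the first-order rate. Two determinations, standard errors ±15% or less.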
# [15] = Half-life for hydrolysis was determined from kinetic constant.; format: ADME; in short: as §3
# [16] = target: T1, Cathepsin G (Homo sapiens); test: The second order inactivation rate constant was expressed as inhibition of cathepsin G (Cat G).Inhibitor concentrations were 35-710 uM; in short: as §1
# [17] = target: T2, Neutrophil elastase (Homo sapiens); test: Second order inactivation rate constant for inhibition of human leukocyte elastase.; in short: as §1
# [18] = target: T2, Neutrophil elastase (Homo sapiens); test: Inhibition of human leukocyte elastase.; in short: as §1
# [19] = target: T3, Chymotrypsin-like elastase family member 2A (Sus scrofa); test: Percent activity regained after 17h of incubation with hydroxylamine (Non-preincubated PPE).; in short: as §2
# [20] = target: T1, Cathepsin G (Homo sapiens); test: Inhibition of cathepsin G at 35-710 uM; in short: as §1
# [21] = target: T2, Neutrophil elastase (Homo sapiens); test: The second order inactivation rate constant was expressed as inhibition of human leukocyte elastase.; in short: as §1
compound,measurement,setting,value
O=C(Nc1ccccc1)Nc1ccc2c(Cl)c(OCCBr)oc(=O)c2c1,K obs / 1,[1],inactive
same,K obs / 1,[2],1.2e+06 M⁻¹ s⁻¹
same,K obs / 1,[3],36 M⁻¹ s⁻¹
CC(C)(C)OC(=O)N[C@@H](Cc1ccccc1)C(=O)Nc1ccc2c(Cl)c(OCCCBr)oc(=O)c2c1,K obs / 1,[1],inactive
same,K obs / 1,[2],1320 M⁻¹ s⁻¹
O=C(CCC(=O)OCc1ccccc1)Nc1ccc2c(Cl)c(OCCBr)oc(=O)c2c1,K obs / 1,[4],inactive
same,K obs / 1,[2],3210 M⁻¹ s⁻¹
same,K obs / 1,[5],inactive
CCCOc1oc(=O)c2cc(N/C(S)=N/Cc3ccccc3)ccc2c1Cl,k obs / 1,[6],120 M⁻¹ s⁻¹
same,k obs / 1,[7],> 130000 M⁻¹ s⁻¹
same,k obs / 1,[8],79 M⁻¹ s⁻¹
COc1oc(=O)c2cc(NC(=O)[C@H](Cc3ccccc3)NC(=O)c3ccc([N+](=O)[O-])cc3)ccc2c1Cl,k obs / 1,[9],30 M⁻¹ s⁻¹
same,k obs / 1,[10],130000 M⁻¹ s⁻¹
same,k obs / 1,[11],64 M⁻¹ s⁻¹
same,Activity regained,[12],91%
same,Activity regained,[13],6%
COc1oc(=O)c2cc(NC(=O)[C@H](Cc3ccccc3)NC(=O)c3ccc(C)cc3)ccc2c1Cl,k obs / 1,[9],130 M⁻¹ s⁻¹
same,k obs / 1,[10],170000 M⁻¹ s⁻¹
same,k obs / 1,[11],83 M⁻¹ s⁻¹
same,Activity regained,[12],91%
same,Activity regained,[13],14%
same,half-life,[14],> 48 h
COc1oc(=O)c2cc(NC(=O)[C@H](Cc3ccccc3)NC(=O)c3cccc(C)c3)ccc2c1Cl,k obs / 1,[9],64 M⁻¹ s⁻¹
same,k obs / 1,[10],130000 M⁻¹ s⁻¹
same,k obs / 1,[11],1600 M⁻¹ s⁻¹
same,half-life,[14],> 48 h
CCCOc1oc(=O)c2cc(N/C(S)=N/c3ccccc3)ccc2c1Cl,k obs / 1,[6],240 M⁻¹ s⁻¹
same,k obs / 1,[7],> 170000 M⁻¹ s⁻¹
same,k obs / 1,[8],59 M⁻¹ s⁻¹
CCCOc1oc(=O)c2cc(NC(=O)Nc3ccccc3)ccc2c1Cl,k obs / 1,[6],5200 M⁻¹ s⁻¹
same,k obs / 1,[7],140000 M⁻¹ s⁻¹
same,k obs / 1,[8],1600 M⁻¹ s⁻¹
CCCOc1oc(=O)c2cc(NC(=O)NCC)ccc2c1Cl,k obs / 1,[6],12000 M⁻¹ s⁻¹
same,k obs / 1,[7],> 280000 M⁻¹ s⁻¹
same,k obs / 1,[8],220 M⁻¹ s⁻¹
O=C(CCc1ccccc1)Nc1ccc2c(Cl)c(OCCCBr)oc(=O)c2c1,K obs / 1,[1],inactive
CCCOc1oc(=O)c2cc(NC(=O)[C@H](Cc3ccccc3)NS(=O)(=O)c3ccc(C)cc3)ccc2c1Cl,k obs / 1,[6],6100 M⁻¹ s⁻¹
same,k obs / 1,[7],33000 M⁻¹ s⁻¹
same,k obs / 1,[8],520 M⁻¹ s⁻¹
Nc1ccc2c(Cl)c(OCCCBr)oc(=O)c2c1,half-life,[15],3.2 h
same,K obs / 1,[16],210 M⁻¹ s⁻¹
same,k obs / 1,[17],4000 M⁻¹ s⁻¹
same,K obs / 1,[2],4000 M⁻¹ s⁻¹
same,[I],[18],3.4 µM
same,K obs / 1,[3],10 M⁻¹ s⁻¹
COc1oc(=O)c2cc(NC(=O)[C@H](Cc3ccccc3)NC(=O)c3ccccc3)ccc2c1Cl,k obs / 1,[9],55 M⁻¹ s⁻¹
same,k obs / 1,[10],180000 M⁻¹ s⁻¹
same,k obs / 1,[11],530 M⁻¹ s⁻¹
same,Activity regained,[19],91%
same,Activity regained,[13],31%
same,half-life,[14],> 48 h
CC(C)(C)OC(=O)N[C@H](Cc1ccccc1)C(=O)Nc1ccc2c(Cl)c(OCCCBr)oc(=O)c2c1,K obs / 1,[1],inactive
same,K obs / 1,[2],1480 M⁻¹ s⁻¹
Nc1ccc2c(Cl)c(OCCBr)oc(=O)c2c1,half-life,[15],2.4 h
same,K obs / 1,[20],410 M⁻¹ s⁻¹
same,K obs / 1,[21],200000 M⁻¹ s⁻¹
same,[I],[18],0.07 µM
same,K obs / 1,[3],1000 M⁻¹ s⁻¹

# — ChEMBL document CHEMBL1128722, “Mechanism-based isocoumarin inhibitors for human leukocyte elastase. Effect of the 7-amino substituent and 3-alkoxy group in 3-alkoxy-7-amino-4-chloroisocoumarins on inhibitory potency” (J Med Chem, 1995)
